Results as given in ChEMBL document CHEMBL3272049, “Estrogen potentiating activity of two spiro compounds having approximately similar molecular dimensions to stilbestrol” (1977).

Legend:
Type in all cases: functional
Conditions in all cases: route intraperitoneal
Mus musculus [1] = experiment: Potentiation of stilbesterol-induced estrogenic activity in albino CFLP-ICI strain 1 mouse assessed as change in uterus weight at 0.001 mg/kg, ip qd for three consecutive days measured 24 hrs post last dose relative to control
Method in brief: (§1)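 Mice received stilbestrol 0.01 mg/kg together with graded doses of spiro derivative, both in arachis oil, ip once daily at 10.00 h for three consecutive days; comparison group got stilbestrol alone. Killed by cervical dislocation 24 h after final dose. Uteri dissected free of fat, blotted and weighed. Uterine ratio = uterine weight (mg)/body weight (g) × 100; mean ± SE.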

Mus musculus [2] = experiment: Estrogenic activity in albino CFLP-ICI strain 1 mouse assessed as uterine ratio at 10 mg/kg, ip qd for three consecutive days measured 24 hrs post last dose relative to body weight
Mus musculus [3] = experiment: Estrogenic activity in albino CFLP-ICI strain 1 mouse assessed as change in uterus weight at 10 mg/kg, ip qd for three consecutive days measured 24 hrs post last dose (reference value: 6.9 +/- 0.7 mg)
Mus musculus [4] = experiment: Estrogenic activity in albino CFLP-ICI strain 1 mouse assessed as uterine ratio at 0.1 mg/kg, ip qd for three consecutive days measured 24 hrs post last dose relative to body weight
Mus musculus [5] = experiment: Potentiation of stilbesterol-induced estrogenic activity in albino CFLP-ICI strain 1 mouse assessed as uterine ratio at 0.01 mg/kg, ip qd for three consecutive days measured 24 hrs post last dose relative to body weight; method in brief: as §1
Mus musculus [6] = experiment: Potentiation of stilbesterol-induced estrogenic activity in albino CFLP-ICI strain 1 mouse assessed as uterine ratio at 0.1 mg/kg, ip qd for three consecutive days measured 24 hrs post last dose relative to body weight; method in brief: as §1
Mus musculus [7] = experiment: Potentiation of stilbesterol-induced estrogenic activity in albino CFLP-ICI strain 1 mouse assessed as change in uterus weight at 0.1 mg/kg, ip qd for three consecutive days measured 24 hrs post last dose relative to control; method in brief: as §1
Mus musculus [8] = experiment: Potentiation of stilbesterol-induced estrogenic activity in albino CFLP-ICI strain 1 mouse assessed as change in uterus weight at 10 mg/kg, ip qd for three consecutive days measured 24 hrs post last dose relative to control; method in brief: as §1
Mus musculus [9] = experiment: Potentiation of stilbesterol-induced estrogenic activity in albino CFLP-ICI strain 1 mouse assessed as change in uterus weight at 0.01 mg/kg, ip qd for three consecutive days measured 24 hrs post last dose relative to control; method in brief: as §1
Mus musculus [10] = experiment: Potentiation of stilbesterol-induced estrogenic activity in albino CFLP-ICI strain 1 mouse assessed as uterine ratio at 0.001 mg/kg, ip qd for three consecutive days measured 24 hrs post last dose relative to body weight; method in brief: as §1
Mus musculus [11] = experiment: Potentiation of stilbesterol-induced estrogenic activity in albino CFLP-ICI strain 1 mouse assessed as uterine ratio at 10 mg/kg, ip qd for three consecutive days measured 24 hrs post last dose relative to body weight; method in brief: as §1
Mus musculus [12] = experiment: Estrogenic activity in albino CFLP-ICI strain 1 mouse assessed as change in uterus weight at 0.1 mg/kg, ip qd for three consecutive days measured 24 hrs post last dose (reference value: 6.9 +/- 0.7 mg)
Mus musculus [13] = experiment: Estrogenic activity in albino CFLP-ICI strain 1 mouse assessed as change in uterus weight at 0.01 mg/kg, ip qd for three consecutive days measured 24 hrs post last dose (reference value: 6.9 +/- 0.7 mg)
Mus musculus [14] = experiment: Estrogenic activity in albino CFLP-ICI strain 1 mouse assessed as uterine ratio at 0.01 mg/kg, ip qd for three consecutive days measured 24 hrs post last dose relative to body weight

Question: For `O=C1CCC2(CC1)CCc1ccccc1C2=O`, which Activity (Mus musculus [1]) is on record?
Answer: 29.9 mg

Question: What about the Ratio (Mus musculus [2]) of the same compound?
Answer: 64

Question: What about the Activity (Mus musculus [3]) of the same compound?
Answer: 6.9 mg

Question: What about the Ratio (Mus musculus [4]) of the same compound?
Answer: 78

Question: What about the Ratio (Mus musculus [5]) of the same compound?
Answer: 377

Question: And the Ratio (Mus musculus [6])?
Answer: 293

Question: And the Activity (Mus musculus [7])?
Answer: 30.7 mg

Question: And the Activity (Mus musculus [8])?
Answer: 36.5 mg

Question: What about the Activity (Mus musculus [9]) of the same compound?
Answer: 37.1 mg

Question: And the Ratio (Mus musculus [10])?
Answer: 306

Question: What about the Ratio (Mus musculus [11]) of the same compound?
Answer: 293

Question: What about the Activity (Mus musculus [12]) of the same compound?
Answer: 10 mg

Question: With `OC1CCC2(CC1)Cc1ccccc1C2O` (configuration not stated) as the compound, how does the Ratio (Mus musculus [2]) read?
Answer: 86

Question: What about the Activity (Mus musculus [3]) of the same compound?
Answer: 9.7 mg

Question: And the Ratio (Mus musculus [4])?
Answer: 80

Question: What about the Ratio (Mus musculus [5]) of the same compound?
Answer: 225

Question: What about the Activity (Mus musculus [8]) of the same compound?
Answer: 29.2 mg

Question: What about the Activity (Mus musculus [9]) of the same compound?
Answer: 24.5 mg

Question: What about the Ratio (Mus musculus [11]) of the same compound?
Answer: 247

Question: And the Activity (Mus musculus [12])?
Answer: 7.4 mg

Question: `CC/C(=C(/CC)c1ccc(O)cc1)c1ccc(O)cc1` [DIETHYLSTILBESTROL] was tested. Which Activity (Mus musculus [13]) did it give?
Answer: 17.5 mg

Question: And the Ratio (Mus musculus [14])?
Answer: 167
